Hits are enriched below; roughly 1.9% of the tested compounds scored in any of these assays.
RanGTP-Imp inh: inhibitors of RanGTP-importin-beta interaction, primary screen, biochemical, FRET, CFP-Ran, YFP-importin-beta, homogeneous; cell-free CFP-Ran/YFP-importin-beta FRET ratio; inhibition, % (concentration not given with the values); hit rate 1.1% among 300,000;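 active = more than half of the replicate wells show a fall in the fluorescence ratio signal beyond about 16%, limit read from the data, passing the limit was not always enough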
Hck Nef HTS: blocks Nef-activated human Hck kinase | hit rate 0.68% among 220,000 | P08631 | inhibition, % at 20 µM | AID 463187 | Recombinant Hck-YEEI plus Nef, Z-Lyte FRET kinase assay;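 active = Hck-Nef kinase inhibition above about 50%, limit read from the data; inactive = inhibition below that limit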
Target sequence (P08631 whole entry, looked up): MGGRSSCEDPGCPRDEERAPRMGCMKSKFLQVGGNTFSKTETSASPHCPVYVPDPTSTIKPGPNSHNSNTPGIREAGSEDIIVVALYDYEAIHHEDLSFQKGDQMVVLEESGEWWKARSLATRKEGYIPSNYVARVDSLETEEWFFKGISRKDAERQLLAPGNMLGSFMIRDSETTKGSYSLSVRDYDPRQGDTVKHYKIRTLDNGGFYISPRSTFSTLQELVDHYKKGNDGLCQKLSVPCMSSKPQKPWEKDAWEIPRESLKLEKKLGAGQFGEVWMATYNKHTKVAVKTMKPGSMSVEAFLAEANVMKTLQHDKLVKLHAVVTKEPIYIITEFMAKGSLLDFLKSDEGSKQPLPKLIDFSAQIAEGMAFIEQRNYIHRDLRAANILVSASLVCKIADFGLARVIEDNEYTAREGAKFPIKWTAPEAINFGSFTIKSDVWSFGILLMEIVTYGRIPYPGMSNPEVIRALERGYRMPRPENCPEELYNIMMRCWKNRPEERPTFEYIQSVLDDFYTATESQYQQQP
Runt-SMMHC FRET: blocks binding of human RUNX1 Runt domain to CBFb-SMMHC; Q01196+Q13951; Cerulean-Runt/Venus-CBFb-SMMHC FRET ratio 530/480, 1 h; inhibition, % at 20 µM; hit rate 0.74% among 220,000;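 active = mean inhibition across duplicate retests at 20 µM reaching about 50%, limit read from the data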;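 also: inhibitors lower the FRET ratio by blocking Runt binding to CBFb-SMMHC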
Runt-CBFb FRET: blocks binding of human RUNX1 Runt domain to CBFb. Q01196+Q13951. hit rate 0.46% among 220,000. inhibition, % at 20 µM. AID 1496. Cerulean-Runt/Venus-CBFb FRET ratio 530/480, 1 h;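 active = inhibition over about 50% at 20 µM in the single-dose screen, limit read from the data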
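Doses: 20 µM compound in 1% DMSO | Material: Cerulean-labeled Runt domain protein | Amount: Each fluorescent fusion protein 100 nM | Schedule: Two 1 h room-temperature incubations shielded from light | Measured by: FRET fluorescence | Evaluation: Loss of energy transfer signal | Controls: Unlabeled CBFb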
Of the large screens only hits and unclear results are named; the others gave an inactive call.

Nc1c2c(nc3sc4c(c13)CCCC4)CCCCCC2	Hck Nef HTS 58.6
CC(=O)NS(=O)(=O)c1ccc(NC(=O)COc2ccc(C(=O)c3ccccc3)cc2)cc1	none
CCN1CCN(c2cc(=O)n(C3CCCCC3)c(=O)[nH]2)CC1	RanGTP-Imp inh inconclusive
O=C(NCCc1nc2ccc(Cl)cc2[nH]1)C1CCC(=O)N(Cc2cccc(F)c2)C1 (stereo unspecified)	none (no result: Hck Nef HTS, Runt-SMMHC FRET, Runt-CBFb FRET)
COc1ccccc1CNC(=O)C(=O)NCC1OCCCN1S(=O)(=O)c1cccs1 (stereo unspecified)	none (no result: Hck Nef HTS, Runt-SMMHC FRET, Runt-CBFb FRET)
Cn1c(NC(=O)c2ccc(C(C)(C)C)cc2)cc(=O)n(C)c1=O	none (no result: RanGTP-Imp inh)
CC1(C)CC(=O)C2=C(C1)OC(=O)CC2c1cccs1 (stereo unspecified)	none
Cc1nn(-c2ccccc2)c(C)c1-c1nnc(-c2c(C)nn(-c3ccccc3)c2C)o1	none
CCN(CC)c1ccc2cc(-c3nnc(-c4ccncc4)o3)c(=O)oc2c1	Runt-SMMHC FRET 62.6 (no result: RanGTP-Imp inh)
Cc1ccc(S(=O)(=O)C(C#N)c2nc3ccccc3nc2N2CCN(C)CC2)cc1C (stereo unspecified)	RanGTP-Imp inh 93.5
N=c1c(C(=O)NCc2ccco2)cc2c(=O)n3ccccc3nc2n1C1CCCC1	RanGTP-Imp inh 135 (no result: Hck Nef HTS, Runt-SMMHC FRET, Runt-CBFb FRET)
O=c1cc(N2CCCCC2)nc2n1CCCS2	RanGTP-Imp inh 158.9
Cn1c(/C=C(\C#N)C(N)=S)ccc1-c1ccc(Br)cc1	Runt-SMMHC FRET 92, Runt-CBFb FRET 89 (no result: RanGTP-Imp inh)
CCN(CC)c1ccc2cc(/C(N)=N/NC(=O)c3cccs3)c(=O)oc2c1	RanGTP-Imp inh 158.8
NC(=O)c1cc2ccc(O)cc2oc1=NCc1ccccc1	RanGTP-Imp inh 181, Hck Nef HTS 104, Runt-SMMHC FRET 83
CC1=C(C(=O)OCC2CCCO2)C(c2cccc(C(F)(F)F)c2)C2=C(CC(c3ccco3)CC2=O)N1 (stereo unspecified)	none
CCn1c(=N)c(C(=O)OC)cc2c(=O)n3ccccc3nc21	none (no result: RanGTP-Imp inh, Hck Nef HTS)
O=C(CCc1ccc(O)cc1)c1c(O)cc(O)cc1O	Hck Nef HTS 63.3
O=C1C(=O)N(CCN2CCOCC2)C(c2ccccn2)/C1=C(/O)c1ccccc1 (stereo unspecified)	RanGTP-Imp inh 24
COc1ccc(C(=O)NCCCn2ccnc2)cc1	none
O=C(NCc1cc(Br)cc(Br)c1OC(=O)c1ccccc1[N+](=O)[O-])c1ccccc1	none
Cc1cccc(N2CC(C)Cn3c2nc2c3c(=O)[nH]c(=O)n2C)c1 (stereo unspecified)	none (no result: Hck Nef HTS, Runt-SMMHC FRET, Runt-CBFb FRET)
CCOC(=O)c1cc(NC(=O)c2ccco2)ccc1N1CCOCC1	none (no result: RanGTP-Imp inh)
O=C(O)C1CCN(C(=O)CSc2nc3ccccc3s2)CC1	none
Cc1nc(N)c(C#N)c(-c2ccccc2)c1C	none
CCOC(=O)C1=C(N)N(c2cc(S(=O)(=O)N3CCOCC3)ccc2Cl)C(=O)C1	none
CCOC(=O)c1c[nH][nH]c1=O	RanGTP-Imp inh inconclusive
O=c1cc(-c2ccc(O)cc2)oc2cc(O)c(C3OC(CO)C(O)C(O)C3O)c(O)c12 (stereo unspecified)	Runt-SMMHC FRET 87
CCCc1[nH]nc2c1C(c1ccoc1)C(C#N)=C(N)O2 (stereo unspecified)	RanGTP-Imp inh inconclusive
N=c1c(C(=O)NCc2ccc(F)cc2)cc2c(=O)n3ccccc3nc2n1Cc1ccco1	Runt-CBFb FRET 69 (no result: Runt-SMMHC FRET)
CC(=O)OCC1=C(C(=O)O)N2C(=O)C(NC(=O)c3ccc(F)cc3)C2SC1 (stereo unspecified)	none
O=c1[nH]c2ccccc2c(O)c1-[n+]1ccccc1	none
N#C/C(=C\c1c(N2CCC(C(N)=O)CC2)nc2ccccn2c1=O)S(=O)(=O)c1ccc(Cl)cc1	none
COc1ccccc1C1C2=C(CC(C)(C)CC2=O)N(CC(=O)O)C2=C1C(=O)CC(C)(C)C2	RanGTP-Imp inh 164 (no result: Hck Nef HTS, Runt-SMMHC FRET, Runt-CBFb FRET)
O=C(O)c1c2c(nc3ccccc13)/C(=C/c1ccc(O)cc1)CC2	Runt-SMMHC FRET 86.3
COC(=O)C1CCN(C(=O)c2cc3c(=O)n4cccc(C)c4nc3n2Cc2ccccc2)CC1	none
Cc1ccnc(NC(=O)C2CCN(S(=O)(=O)c3ccc(Cl)c(C(F)(F)F)c3)CC2)c1	none (no result: Hck Nef HTS, Runt-SMMHC FRET, Runt-CBFb FRET)
CCn1c(CSc2nccn2C)nc2cc(C(=O)O)ccc21	Runt-SMMHC FRET 53
C=CCNc1nc(NCc2ccccc2)c(C#N)c2c1CN(C)CC2	RanGTP-Imp inh 109, Runt-SMMHC FRET 65
COc1ccccc1CNC(=O)c1cccc(NC(=O)c2ccccc2)c1	none
Cc1ccc(S(=O)(=O)N(C)C)cc1NC(=O)COC(=O)C1CCN(S(=O)(=O)c2cccs2)CC1	none (no result: Hck Nef HTS, Runt-SMMHC FRET, Runt-CBFb FRET)
COc1cc(/C=C/C(=O)NC(=O)c2ccccc2O)ccc1OC(C)=O	none (no result: Hck Nef HTS, Runt-SMMHC FRET, Runt-CBFb FRET)
COc1ccc(-c2cc(-c3ccco3)[nH]c(=O)c2C#N)cc1	Runt-SMMHC FRET 85.5
